Reference: ChEMBL document CHEMBL1806356, “Synthesis, characterization and antimicrobial studies of some new pyrazole incorporated imidazole derivatives” (Eur J Med Chem, 2011)

Experiments:
Escherichia coli [1] = assay: Antibacterial activity against Escherichia coli ATCC 25922 assessed as zone of inhibition at 1000 ug/ml after 24 hrs by agar diffusion method; format: functional; settings: ATCC 25922, 24 h, read-out: IZ
In short: (§1)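 Well diffusion on Mueller-Hinton agar seeded with 24 h old bacterial cultures. Test compounds were dissolved in DMSO at 1 and 0.5 mg/mL and added to labeled wells. Plates were incubated 24 h at 37 °C. The inhibition zone around each well was measured in mm. Triplicate experiments, standard deviation calculated.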

Aspergillus flavus [2] = assay: Antifungal activity against Aspergillus flavus at 1000 ug/ml after 72 hrs by agar diffusion method; format: functional; settings: read-out: DIZ
In short: (§2)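 Fungal spores were suspended in normal saline (one loopful in 3 mL) and lawned on agar plates. Wells were punched with a sterile cork borer and loaded with test compound in DMSO at the different concentrations. A DMSO solvent control was included. Petri dishes were prepared in triplicate and held at 25 °C for 72 h.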

Mus musculus [3] = assay: Toxicity in Swiss albino mouse assessed as behavioral changes at 1000 to 3000 mg/kg, po administered as single dose measured at 4th to 24th hrs; format: organism-based; parameters: dose 1000-3000 mg/kg, route oral; settings: in vivo
In short: (§3)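 Single oral dose of 1000 to 3000 mg/kg, given as a fine suspension in double distilled water with Tween 80. Animals housed under a light/dark cycle. Toxic symptoms and behavioural changes were observed continuously at 4, 8, 12 and 24 h, and onset was recorded. Deaths were also recorded.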

Clostridium perfringens [4] = assay: Antibacterial activity against Clostridium perfringens assessed as zone of inhibition at 1000 ug/ml after 24 hrs by agar diffusion method; format: functional; settings: read-out: IZ
In short: (§4)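 Well diffusion on Mueller-Hinton agar seeded with 24 h old cultures. Compounds dissolved in DMSO at 1 and 0.5 mg/mL and added to wells punched with a sterile cork borer, with a DMSO-only control. Plates incubated 24 h at 37 °C. Read-out was the inhibition zone in mm, run in triplicate, standard deviation calculated.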

Salmonella typhimurium [5] = assay: Antibacterial activity against Salmonella Typhimurium assessed as zone of inhibition at 1000 ug/ml after 24 hrs by agar diffusion method; format: functional, Salmonella enterica subsp. enterica serovar Typhimurium; settings: Salmonella enterica, read-out: IZ; in short: as §1
Pseudomonas aeruginosa [6] = assay: Antibacterial activity against Pseudomonas aeruginosa ATCC 27853 assessed as zone of inhibition at 1000 ug/ml after 24 hrs by agar diffusion method; format: functional; settings: ATCC 27853, 24 h, read-out: IZ; in short: as §1
Salmonella typhimurium [7] = assay: Antibacterial activity against Salmonella Typhimurium assessed as zone of inhibition at 500 ug/ml after 24 hrs by agar diffusion method; format: functional, Salmonella enterica subsp. enterica serovar Typhimurium; settings: Salmonella enterica, read-out: IZ; in short: as §1
Candida albicans [8] = assay: Antifungal activity against Candida albicans at 500 ug/ml after 72 hrs by agar diffusion method; format: functional; settings: read-out: DIZ; in short: as §2
Nannizzia gypsea [9] = assay: Antifungal activity against Microsporum gypseum at 1000 ug/ml after 72 hrs by agar diffusion method; format: functional; settings: read-out: DIZ; in short: as §2
Aspergillus niger [10] = assay: Antifungal activity against Aspergillus niger at 500 ug/ml after 72 hrs by agar diffusion method; format: functional; settings: read-out: DIZ; in short: as §2
Bacillus subtilis [11] = assay: Antibacterial activity against Bacillus subtilis assessed as zone of inhibition at 1000 ug/ml after 24 hrs by agar diffusion method; format: functional; settings: read-out: IZ; in short: as §1
Staphylococcus aureus [12] = assay: Antibacterial activity against Staphylococcus aureus assessed as zone of inhibition at 500 ug/ml after 24 hrs by agar diffusion method; format: functional; settings: read-out: IZ; in short: as §1
Candida albicans [13] = assay: Antifungal activity against Candida albicans at 1000 ug/ml after 72 hrs by agar diffusion method by agar diffusion method; format: functional; settings: read-out: DIZ; in short: as §2
Clostridium perfringens [14] = assay: Antibacterial activity against Clostridium perfringens assessed as zone of inhibition at 500 ug/ml after 24 hrs by agar diffusion method; format: functional; settings: read-out: IZ; in short: as §4
Trichophyton rubrum [15] = assay: Antifungal activity against Trichophyton rubrum at 500 ug/ml after 72 hrs by agar diffusion method; format: functional; settings: read-out: DIZ; in short: as §2
Nannizzia gypsea [16] = assay: Antifungal activity against Microsporum gypseum at 500 ug/ml after 72 hrs by agar diffusion method; format: functional; settings: read-out: DIZ; in short: as §2
Aspergillus flavus [17] = assay: Antifungal activity against Aspergillus flavus at 500 ug/ml after 72 hrs by agar diffusion method; format: functional; settings: read-out: DIZ; in short: as §2
Mus musculus [18] = assay: Toxicity in Swiss albino mouse assessed as mortality at 1000 to 3000 mg/kg, po administered as single dose measured at 4th to 24th hrs; format: organism-based; parameters: dose 1000-3000 mg/kg, route oral; settings: in vivo; in short: as §3
Bacillus subtilis [19] = assay: Antibacterial activity against Bacillus subtilis assessed as zone of inhibition at 500 ug/ml after 24 hrs by agar diffusion method; format: functional; settings: read-out: IZ; in short: as §1
Trichophyton rubrum [20] = assay: Antifungal activity against Trichophyton rubrum at 1000 ug/ml after 72 hrs by agar diffusion method; format: functional; settings: read-out: DIZ; in short: as §2
Escherichia coli [21] = assay: Antibacterial activity against Escherichia coli ATCC 25922 assessed as zone of inhibition at 500 ug/ml after 24 hrs by agar diffusion method; format: functional; settings: ATCC 25922, 24 h, read-out: IZ; in short: as §1
Staphylococcus aureus [22] = assay: Antibacterial activity against Staphylococcus aureus assessed as zone of inhibition at 1000 ug/ml after 24 hrs by agar diffusion method; format: functional; settings: read-out: IZ; in short: as §1
Pseudomonas aeruginosa [23] = assay: Antibacterial activity against Pseudomonas aeruginosa ATCC 27853 assessed as zone of inhibition at 500 ug/ml after 24 hrs by agar diffusion method; format: functional; settings: ATCC 27853, 24 h, read-out: IZ; in short: as §1
Aspergillus niger [24] = assay: Antifungal activity against Aspergillus niger at 1000 ug/ml after 72 hrs by agar diffusion method; format: functional; settings: read-out: DIZ; in short: as §2

## COC(=O)/C=C1/C(=O)NC(=S)N1/N=C/c1c[nH]nc1-c1ccc(SC)cc1
Escherichia coli [1]
  zone of inhibition at 1000 µg/mL: 12 mm
Aspergillus flavus [2]
  zone of inhibition at 1000 µg/mL: 7 mm
Mus musculus [3]
  Activity: Non-toxic
Clostridium perfringens [4]
  zone of inhibition at 1000 µg/mL: 16 mm
Salmonella typhimurium [5]
  zone of inhibition at 1000 µg/mL: 12 mm
Pseudomonas aeruginosa [6]
  zone of inhibition at 1000 µg/mL: 16 mm
Salmonella typhimurium [7]
  zone of inhibition at 500 µg/mL: 11 mm
Candida albicans [8]
  zone of inhibition at 500 µg/mL: 4 mm
Nannizzia gypsea [9]
  zone of inhibition at 1000 µg/mL: 5 mm
Aspergillus niger [10]
  zone of inhibition at 500 µg/mL: 9 mm
Bacillus subtilis [11]
  zone of inhibition at 1000 µg/mL: 10 mm
Staphylococcus aureus [12]
  zone of inhibition at 500 µg/mL: 5 mm
Candida albicans [13]
  zone of inhibition at 1000 µg/mL: 5 mm
Clostridium perfringens [14]
  zone of inhibition at 500 µg/mL: 15 mm
Trichophyton rubrum [15]
  zone of inhibition at 500 µg/mL: 15 mm
Nannizzia gypsea [16]
  zone of inhibition at 500 µg/mL: 4 mm
Aspergillus flavus [17]
  zone of inhibition at 500 µg/mL: 6 mm
Mus musculus [18]
  Activity: Non-toxic
Bacillus subtilis [19]
  zone of inhibition at 500 µg/mL: 9 mm
Trichophyton rubrum [20]
  zone of inhibition at 1000 µg/mL: 16 mm
Escherichia coli [21]
  zone of inhibition at 500 µg/mL: 9 mm
Staphylococcus aureus [22]
  zone of inhibition at 1000 µg/mL: 6 mm
Pseudomonas aeruginosa [23]
  zone of inhibition at 500 µg/mL: 15 mm
Aspergillus niger [24]
  zone of inhibition at 1000 µg/mL: 10 mm

## COC(=O)/C=C1/C(=O)NC(=S)N1/N=C/c1c[nH]nc1-c1ccc(C)cc1
Escherichia coli [1]
  zone of inhibition at 1000 µg/mL: 5 mm
Aspergillus flavus [2]
  zone of inhibition at 1000 µg/mL: 6 mm
Clostridium perfringens [4]
  zone of inhibition at 1000 µg/mL: 6 mm
Salmonella typhimurium [5]
  zone of inhibition at 1000 µg/mL: 6 mm
Pseudomonas aeruginosa [6]
  zone of inhibition at 1000 µg/mL: 4 mm
Salmonella typhimurium [7]
  zone of inhibition at 500 µg/mL: 5 mm
Candida albicans [8]
  zone of inhibition at 500 µg/mL: 3 mm
Nannizzia gypsea [9]
  zone of inhibition at 1000 µg/mL: 4 mm
Aspergillus niger [10]
  zone of inhibition at 500 µg/mL: 9 mm
Bacillus subtilis [11]
  zone of inhibition at 1000 µg/mL: 9 mm
Staphylococcus aureus [12]
  zone of inhibition at 500 µg/mL: 3 mm
Candida albicans [13]
  zone of inhibition at 1000 µg/mL: 4 mm
Clostridium perfringens [14]
  zone of inhibition at 500 µg/mL: 5 mm
Trichophyton rubrum [15]
  zone of inhibition at 500 µg/mL: 9 mm
Nannizzia gypsea [16]
  zone of inhibition at 500 µg/mL: 3 mm
Aspergillus flavus [17]
  zone of inhibition at 500 µg/mL: 5 mm
Bacillus subtilis [19]
  zone of inhibition at 500 µg/mL: 8 mm
Trichophyton rubrum [20]
  zone of inhibition at 1000 µg/mL: 10 mm
Escherichia coli [21]
  zone of inhibition at 500 µg/mL: 4 mm
Staphylococcus aureus [22]
  zone of inhibition at 1000 µg/mL: 4 mm
Pseudomonas aeruginosa [23]
  zone of inhibition at 500 µg/mL: 3 mm
Aspergillus niger [24]
  zone of inhibition at 1000 µg/mL: 10 mm

## Brc1ccc(-c2nc(-c3c[nH]nc3-c3ccc(-c4ccccc4)cc3)[nH]c2-c2ccc(Br)cc2)cc1
Escherichia coli [1]
  zone of inhibition at 1000 µg/mL: 3 mm
Aspergillus flavus [2]
  zone of inhibition at 1000 µg/mL: 4 mm
Clostridium perfringens [4]
  zone of inhibition at 1000 µg/mL: 2 mm
Salmonella typhimurium [5]
  zone of inhibition at 1000 µg/mL: 3 mm
Pseudomonas aeruginosa [6]
  zone of inhibition at 1000 µg/mL: 2 mm
Salmonella typhimurium [7]
  zone of inhibition at 500 µg/mL: 2 mm
Candida albicans [8]
  zone of inhibition at 500 µg/mL: 2 mm
Nannizzia gypsea [9]
  zone of inhibition at 1000 µg/mL: 2 mm
Aspergillus niger [10]
  zone of inhibition at 500 µg/mL: 2 mm
Bacillus subtilis [11]
  zone of inhibition at 1000 µg/mL: 4 mm
Staphylococcus aureus [12]
  zone of inhibition at 500 µg/mL: 1 mm
Candida albicans [13]
  zone of inhibition at 1000 µg/mL: 3 mm
Clostridium perfringens [14]
  zone of inhibition at 500 µg/mL: 1 mm
Trichophyton rubrum [15]
  zone of inhibition at 500 µg/mL: 3 mm
Nannizzia gypsea [16]
  zone of inhibition at 500 µg/mL: 1 mm
Aspergillus flavus [17]
  zone of inhibition at 500 µg/mL: 3 mm
Bacillus subtilis [19]
  zone of inhibition at 500 µg/mL: 3 mm
Trichophyton rubrum [20]
  zone of inhibition at 1000 µg/mL: 4 mm
Escherichia coli [21]
  zone of inhibition at 500 µg/mL: 2 mm
Staphylococcus aureus [22]
  zone of inhibition at 1000 µg/mL: 2 mm
Pseudomonas aeruginosa [23]
  zone of inhibition at 500 µg/mL: 1 mm
Aspergillus niger [24]
  zone of inhibition at 1000 µg/mL: 3 mm
